Data: ChEMBL document CHEMBL4138188, “Eurycomalactone Inhibits Expression of Endothelial Adhesion Molecules at a Post-Transcriptional Level” (J Nat Prod, 2017)
Calls of active or inactive are those of the source. The rule behind the calls is not given here.

Columns and labels:
[1] = (§1) Inhibition of NF-kappaB in HUVECtert assessed as reduction in TNFalpha-induced VCAM-1 expression level pretreated for 30 mins followed by TNFalpha stimulation measured after 18 hrs by flow cytometry; set-up: species or system Homo sapiens
Method in brief: (§2)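 FITC-antibody surface staining, flow cytometry; expression relative to TNFα-stimulated control. Parthenolide 10 μM as positive control; means ± SD, n = 3, one-way ANOVA/Dunnett versus vehicle.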

Homo sapiens [2] = species: Homo sapiens; assay: as §1; method in brief: as §2
[3] = (§3) Inhibition of NF-kappaB in HUVECtert assessed as reduction in TNFalpha-induced E-selectin expression level pretreated for 30 mins followed by TNFalpha stimulation measured after 5 hrs by flow cytometry; set-up: species or system Homo sapiens; method in brief: as §2
Homo sapiens [4] = species: Homo sapiens; assay: as §3; method in brief: as §2
[5] = Effect on basal VCAM-1 expression level in HUVECtert at 0.5 to 10 uM incubated for 30 mins by flow cytometry; format: ADME; conditions: human, 0.5 h
Method in brief: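 Unstimulated HUVECtert treated with 0.5−10 μM test agent without TNFα; surface VCAM-1, ICAM-1 or E-selectin stained with FITC-labelled antibodies and read by flow cytometry.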

[6] = molecular target: T1, Inhibitor of nuclear factor kappa-B kinase subunit alpha (Homo sapiens) (UniProt O15111); assay: Inhibition of IKKalpha phosphorylation level in TNFalpha-stimulated HUVECtert at 2 uM pretreated for 30 mins followed by TNFalpha stimulation measured after 5 to 15 mins by Western blot analysis
T1 sequence (whole entry): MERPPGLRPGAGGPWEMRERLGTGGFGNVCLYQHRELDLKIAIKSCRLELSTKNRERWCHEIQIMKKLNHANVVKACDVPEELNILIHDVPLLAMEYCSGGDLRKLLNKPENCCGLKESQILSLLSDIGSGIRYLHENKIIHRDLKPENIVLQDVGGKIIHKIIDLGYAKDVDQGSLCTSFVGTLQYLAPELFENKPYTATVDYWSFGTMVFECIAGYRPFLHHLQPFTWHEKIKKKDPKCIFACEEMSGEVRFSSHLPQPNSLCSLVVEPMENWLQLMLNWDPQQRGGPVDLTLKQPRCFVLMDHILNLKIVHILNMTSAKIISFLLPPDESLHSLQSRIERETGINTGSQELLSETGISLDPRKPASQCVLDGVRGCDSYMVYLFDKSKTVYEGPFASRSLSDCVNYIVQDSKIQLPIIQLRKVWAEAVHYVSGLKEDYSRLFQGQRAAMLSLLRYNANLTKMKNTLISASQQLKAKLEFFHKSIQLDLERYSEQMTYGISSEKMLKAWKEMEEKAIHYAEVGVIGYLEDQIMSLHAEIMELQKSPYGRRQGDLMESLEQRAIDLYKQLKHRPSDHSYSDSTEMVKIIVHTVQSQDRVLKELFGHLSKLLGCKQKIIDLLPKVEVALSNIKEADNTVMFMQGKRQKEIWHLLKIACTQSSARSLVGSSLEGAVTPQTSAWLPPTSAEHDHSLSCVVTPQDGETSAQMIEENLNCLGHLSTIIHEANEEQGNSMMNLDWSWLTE
Method in brief: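 HUVECtert on gelatin-coated dishes pretreated with 2 μM agent or 0.1% DMSO, then TNFα 10 ng/mL; p-IKKα/β, p-IκBα and total IκBα immunoblotted at 5 or 15 min post-stimulation, actin loading control; means ± SD, n = 3, one-way ANOVA/Dunnett.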

[7] = molecular target: Transcription factor p65 (Homo sapiens) (UniProt Q04206); assay: Inhibition of NF-kappaB p65 binding to DNA consensus in TNFalpha-stimulated HUVECtert at 2 uM pretreated for 30 mins followed by TNFalpha stimulation measured after 1 hr […]
Sequence of Transcription factor p65 (Homo sapiens) (Q04206 whole entry): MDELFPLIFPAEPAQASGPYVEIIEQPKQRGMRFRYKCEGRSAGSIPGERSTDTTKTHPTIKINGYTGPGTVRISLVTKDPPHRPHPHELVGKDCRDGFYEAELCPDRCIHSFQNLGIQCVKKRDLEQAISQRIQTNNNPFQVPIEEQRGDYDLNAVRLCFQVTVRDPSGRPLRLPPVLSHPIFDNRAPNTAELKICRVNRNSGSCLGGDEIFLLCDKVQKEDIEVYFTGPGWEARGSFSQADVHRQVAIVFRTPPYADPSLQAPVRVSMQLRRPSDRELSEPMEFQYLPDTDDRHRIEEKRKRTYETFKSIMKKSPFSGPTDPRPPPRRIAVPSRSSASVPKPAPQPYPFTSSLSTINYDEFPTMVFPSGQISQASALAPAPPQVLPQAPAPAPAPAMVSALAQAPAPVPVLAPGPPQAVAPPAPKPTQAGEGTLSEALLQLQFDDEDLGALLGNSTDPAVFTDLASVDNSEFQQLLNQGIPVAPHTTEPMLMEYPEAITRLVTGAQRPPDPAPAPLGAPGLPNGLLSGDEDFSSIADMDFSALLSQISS

Homo sapiens [8] = species: Homo sapiens; assay: Inhibition of NF-kappaB in HUVECtert assessed as reduction in TNFalpha-induced ICAM-1 mRNA expression level at 0.5 to 5 uM pretreated for 30 mins followed by TNFalpha stimulation measured after 4 hrs by qRT-PCR analysis
Homo sapiens [9] = species: Homo sapiens; assay: Inhibition of NF-kappaB in HUVECtert assessed as reduction in TNFalpha-induced VCAM-1 mRNA expression level at 5 uM pretreated for 30 mins followed by TNFalpha stimulation measured after 4 hrs by qRT-PCR analysis
Homo sapiens [10] = species: Homo sapiens; assay: Reduction in p53 level in HUVECtert at 2 uM after 8 hrs by Western blot analysis; format: functional
Homo sapiens [11] = species: Homo sapiens; assay: Reduction in cyclin A level in HUVECtert at 2 uM after 8 hrs by Western blot analysis; format: functional
Homo sapiens [12] = species: Homo sapiens; assay: Inhibition of NF-kappaB in HUVECtert assessed as reduction in cyclin D1 mRNA expression level at 2 uM measured up to 240 mins by qRT-PCR analysis
Method in brief: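 HUVECtert incubated without TNFα with 2 μM agent, 1 μM cycloheximide or 0.1% DMSO for 0.5−4 h; cyclin D1 mRNA by qRT-PCR, 2−ΔΔCt analysis.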

Homo sapiens [13] = species: Homo sapiens; assay: Inhibition of de novo protein synthesis in HUVECtert at 2 to 5 uM after 30 mins by Click-iT OPP/Alexa fluor 488 picolyl azide reagent based confocal fluorescence microscopy; format: functional
Method in brief: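 Cells on gelatin coverslips (24 h) exposed 30 min to agent (2 or 5 μM; cycloheximide 1, 3.5, 35 μM) or 0.1% DMSO, then 20 μM OPP for 30 min; formaldehyde fixation, Triton permeabilisation, Alexa 488 picolyl azide click reaction 30 min, nuclear counterstain; confocal imaging at 10×, constant gain and exposure.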

## CC1=CC(=O)[C@@H](O)[C@@]2(C)[C@H]1CC(=O)[C@@]1(C)[C@H]3C(=O)O[C@H]([C@@H]3C)[C@H](O)[C@@H]12 [EURYCOMALACTONE]
[1]
  IC50: 0.54 µM
Homo sapiens [2]
  inhibition: Dose-dependent effect
[3]
  IC50: 0.56 µM
Homo sapiens [4]
  inhibition: Dose-dependent effect
[5]
  Activity: Non-Toxic
[6]
  inhibition: inactive
[7]
  inhibition: inactive
Homo sapiens [8]
  inhibition: inactive
Homo sapiens [9]
  inhibition: Active
Homo sapiens [10]
  Activity: inactive
Homo sapiens [11]
  Activity: inactive
Homo sapiens [12]
  inhibition: inactive
Homo sapiens [13]
  inhibition: Active
